Data taken from ChEMBL document CHEMBL5108054, “Targeting Acute Myelogenous Leukemia Using Potent Human Dihydroorotate Dehydrogenase Inhibitors Based on the 2-Hydroxypyrazolo[1,5-a]pyridine Scaffold: SAR of the Aryloxyaryl Moiety” (J Med Chem, 2022).
Activity calls are given as the source filed them. No cut-off for these calls is given here.

Assays:
[1] = Metabolic stability in rat liver microsomes assessed as retention time of hydroxyl derivative metabolites by HPLC-HRMS analysis; type: ADME, Microsome
In short: (§1)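 Controls were heat-inactivated microsomes, no regenerating system, and drug-free blank. Samples were taken at 0, 15, 30, 60 and 120 min and quenched with cold acetonitrile. Analysis was by LC-HRMS (C18, water/acetonitrile gradient, ± ESI), with metabolites predicted by SyGMa.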

[2] = Metabolic stability in rat liver microsomes assessed as retention time of dihydroxyl derivative metabolite by HPLC-HRMS analysis; type: ADME, Microsome; in short: as §1
[3] = Metabolic stability in rat liver microsomes assessed as retention time of hydrogenated dihydroxyl derivative metabolite by HPLC-HRMS analysis; type: ADME, Microsome; in short: as §1
THP-1 [4] = test: Induction of apoptosis in human THP-1 cells assessed as increase in pro-apoptotic activity at 1 uM; type: functional, cell-based
MV4-11 [5] = test: Induction of apoptosis in human MV4-11 cells assessed as increase in pro-apoptotic activity at 1 uM; type: functional, cell-based
Jurkat = test: Cytotoxicity against human Jurkat T cells assessed as reduction in cell viability at 1 to 100 uM measured after 3 days by propidium iodide staining based CFSE staining; type: functional; conditions: dose 1-100 µM; time 3 day
THP-1 [6] = test: Induction of apoptosis in human THP-1 cells assessed as increase in pro-apoptotic activity at 0.1 uM; type: functional, cell-based
In short: (§2)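 THP1 or MV4-11 cells (1 × 10^4/well) exposed to inhibitor at 0.1 or 1 μM, alone or with dipyridamole 1.0 μM and/or uridine 5 μM, for 3 days. Apoptosis was read as annexin V-FITC staining by flow cytometry. n = 3; ANOVA/Tukey.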

THP-1 [7] = test: Antileukemic activity against human THP-1 cells xenografted in Balb/c mouse assessed as reduction in volume at 20 mg/kg, ip measured twice a week; type: functional, organism-based
THP-1 [8] = test: Antileukemic activity against human THP-1 cells xenografted in Balb/c mouse assessed as reduction in tumor weight at 20 mg/kg, ip; type: functional, organism-based
MV4-11 [9] = test: Induction of apoptosis in human MV4-11 cells assessed as increase in pro-apoptotic activity at 0.1 uM; type: functional, cell-based; in short: as §2
[10] = Metabolic stability in rat liver microsomes assessed as retention time of parent compound by HPLC-HRMS analysis; type: ADME, Microsome; in short: as §1

Retention_time [1] | Retention_time [2] | Retention_time [3] | Retention_time [10] | SMILES | Activity (THP-1 [4]) | Activity (MV4-11 [5]) | CC30 (Jurkat) | Activity (THP-1 [6]) | Activity (THP-1 [7]) | Activity (THP-1 [8]) | Activity (MV4-11 [9])
13.41 min | 10.59 min | 14.14 min | – | O=C(Nc1c(F)c(F)c(-c2ccccc2)c(F)c1F)c1c(O)nn2ccccc12 | – | – | – | – | – | – | –
– | – | – | – | Cc1cc(Oc2ccccc2)c(C(C)C)cc1NC(=O)c1c(O)nn2ccccc12 | Active | Active | >100 µM | – | – | – | –
– | – | – | 17.33 min | Cc1cc(NC(=O)c2c(O)nn3ccccc23)c(C(C)C)cc1Oc1ccccc1 | – | – | >100 µM | Active | Active | Active | Active
